This is a sample that favours compounds with a hit; in the whole collection about 1.1% have one here.
PMI activator – activators of human phosphomannose isomerase; P34949; purified human PMI, coupled resazurin fluorescence, 20 min; stronger effect = higher value; 1 = vehicle control, 0 substrate-free wells; activation factor at 20 µM; hit rate 0.005% among 190,000;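 active = activation factor of 2 or more at 20 µM, relative to plate controls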
Target sequence (P34949 whole entry, looked up): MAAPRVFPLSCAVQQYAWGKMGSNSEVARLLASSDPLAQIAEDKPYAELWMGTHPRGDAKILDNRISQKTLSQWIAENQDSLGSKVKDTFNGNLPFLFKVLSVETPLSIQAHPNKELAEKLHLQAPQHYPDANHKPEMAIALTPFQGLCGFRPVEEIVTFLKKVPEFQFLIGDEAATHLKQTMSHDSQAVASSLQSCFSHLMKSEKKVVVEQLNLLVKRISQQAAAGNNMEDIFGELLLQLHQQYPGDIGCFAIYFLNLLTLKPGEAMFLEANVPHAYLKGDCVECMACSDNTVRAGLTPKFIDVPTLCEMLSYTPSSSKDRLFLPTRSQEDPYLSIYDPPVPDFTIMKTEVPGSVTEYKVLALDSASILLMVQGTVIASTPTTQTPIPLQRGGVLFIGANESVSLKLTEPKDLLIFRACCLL
PMI act satM6P – PMI (human) activation, high substrate; activation factor at 20 µM; coupled PMI enzyme assay, resazurin fluorescence, 20 min; stronger effect = higher value; 1 = untreated enzyme, 0 = substrate-free blank; P34949; hit rate 0.34% among 190,000;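 active = activation factor of 2 or more at 20 µM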
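Test system – human PMI in coupled enzyme assay · Timing – 20 min incubation at room temperature · Detection – Diaphorase-driven resazurin-to-resorufin fluorescence, excitation 544, emission 590 nm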
Diaphorase act – diaphorase activation or chemical reduction counter-screen. AID 1229. activation factor at 20 µM. Diaphorase/resazurin coupled assay, resorufin fluorescence, 16 min; stronger effect = higher value; 1 = vehicle wells, 0 = NADH-free wells. hit rate 0.005% among 190,000;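 active = diaphorase activity raised at least twofold by the compound at 20 µM; inactive = activation factor below 2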
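test system = bacterial diaphorase enzyme (C. kluyveri) | quantity = enzyme 0.07 U/mL final | reagent = NADH substrate 0.114 mM plus resazurin dye 0.1 mM, final | incubation = 16 min enzyme reaction, ambient temperature | buffer or medium = HEPES pH 7.4 buffer with MgCl2 and Tween 20 | signal = fluorescence of resorufin, 544 nm excitation, 590 nm emission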
Diaphorase inh – diaphorase inhibition or chemical oxidation counter-screen; diaphorase resazurin-to-resorufin fluorescence, NADH, 16 min; bacterial (C. kluyveri) enzyme, not human; hit rate 0.69% among 190,000; inhibition, % at 20 µM;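 active = primary screen inhibition at 20 µM above a set limit, cut at about 50% in these data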
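Test system: diaphorase enzyme from Clostridium kluyveri; amount: diaphorase at 0.14 U/mL in enzyme working solution; detection: fluorescence of resorufin formed from resazurin, Ex 544/Em 590 nm; times: reaction incubation of 16 min at room temperature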
G6PDH CS – counter-screen for G6PDH assay hits: L. mesenteroides G6PDH inhibition. inhibition, % at 5 µM. Purified L. mesenteroides G6PDH, diaphorase/resazurin coupled fluorescence, 45 min. hit rate 0.12% among 200,000; in the data active = inhibition above about 50%
Hits are given with their value; 0 = inactive; - = not tested or not shown.

SMILES	PMI activator	PMI act satM6P	Diaphorase act	Diaphorase inh	G6PDH CS
N#Cc1c2ccc(OCC(N)=O)cc2n2ccccc12	0	0	0	70.5	0
N#C/C(=N\Nc1ccc(S(=O)(=O)N2CCc3ccccc32)cc1)C(N)=S	0	0	0	56.5	0
COc1ccc(C2=C(c3ccc([N+](=O)[O-])cc3)C(=O)OC2)cc1	0	0	0	0	0
C/C(CC(=O)N1CCN(C=O)CC1)=N\NC(=O)c1ccc([N+](=O)[O-])cc1	-	-	-	-	0
CCOC(=O)COc1ccc2c(C#N)c3ccccn3c2c1	0	0	0	0	0
CCOCCCNC(=S)N1CCCN(c2nc3c(C)c(C)ccc3cc2C#N)CC1	-	-	-	-	0
Cc1cc(C)c2ccc(=S)[nH]c2n1	0	2.5	0	0	0
CC(/C=C\C=C\c1ccccc1)=N\NC(=O)c1cncc(Br)c1	0	0	0	0	0
N#C/C(=C\c1ccc(O)c([N+](=O)[O-])c1)c1nc2ccccc2s1	0	0	0	96.6	0
CS(=O)(=O)c1sc2nc(-c3cccs3)cc(-c3ccccc3)c2c1N	0	2.2	0	0	0
NC(=S)N/N=C\c1c2ccccc2cc2ccccc12	0	2.3	0	0	0
CCn1c2ccccc2n2c(=O)c(=O)n(CC(=O)Nc3ccc(C(C)C)cc3)nc12	0	0	0	0	0
NC(=O)c1sc2nc3c(c(-c4ccco4)c2c1N)CCC3	0	0	0	81	0
COC(=O)c1cc(O)c(OCc2ccccc2)c(O)c1	0	0	0	0	0
CC1CCN(CCCn2c(=S)[nH]c3c(sc4ccc([N+](=O)[O-])cc43)c2=O)CC1	0	0	0	0	0
CC(/C=C/C=C/c1ccccc1)=N\NC(=O)c1cccnc1	0	2.1	0	0	0
COc1cccc(C(=O)CSc2nnnn2C2CCCCC2)c1	0	0	0	0	0
CCSc1nnc(-c2ccccc2SC)o1	0	2.1	0	0	0
CCO[C@H]1OC(C(=O)N2CCN(C)CC2)=C[C@@H](c2ccc(C(F)(F)F)cc2)[C@@H]1CCCO	0	0	0	73.8	0
O=C1CC(c2ccco2)Sc2nc3ccccc3n21 (stereo not given)	0	0	0	51.3	0
CC1CCN(C(=S)c2ccc(N(C)C)cc2)CC1	0	0	0	0	0
O=C1CN(C(=O)COc2ccc(F)cc2Br)c2ccccc2N1	0	0	0	0	0
Oc1cc(-c2ccccc2)c2ccccc2c1	0	0	0	84	0
Cc1ccc(-n2cc(C(C)(C)C)[nH]c2=S)cc1	0	0	0	0	0
Cc1ccc2c(c1)c(N=Nc1cccc(C(=O)O)c1)c(O)n2C	0	0	0	58.8	0
SMILES	PMI activator	PMI act satM6P	Diaphorase act	Diaphorase inh	G6PDH CS
Cc1noc(NS(=O)(=O)c2ccc(NC(=O)CSc3nc4ccccc4[nH]3)cc2)c1C	0	0	0	0	0
CN(C)c1nc(OCCNC(=O)COc2ccccc2Cl)nc(N(C)C)n1	0	0	0	0	0
O=c1[nH]cnc2scc(-c3ccc(-c4ccccc4)cc3)c12	0	0	0	0	0
COc1cc(/C=C2\SC(c3ccc(C)cc3)=NC2=O)cc(OC)c1OC	0	0	0	0	0
O=C(CSc1nc2c(cnn2-c2ccc(F)cc2)c(=O)[nH]1)N1CCCc2ccccc21	0	0	0	63.2	0
Cc1ccc(N/N=C/c2ccc(N3CCOCC3)cc2)cc1C	0	2	0	0	0
NC(=S)N/N=C/c1ccccc1	0	0	0	0	0
CCOc1ccc(CC(=O)Nc2nccs2)cc1OCC	0	0	0	0	0
O=S(=O)(Nc1cccnc1)c1ccc(Cl)c(C(F)(F)F)c1	0	0	0	0	0
CC(C)CC1NC(=O)N(Cc2cc(=O)n3ccsc3n2)C1=O (stereo not given)	0	0	0	0	0
c1ccc(N2CCN(c3nc4ccccc4[nH]3)CC2)nc1	0	0	0	67.0	0
CC(=O)N(NC(=O)c1ccc(C)cc1)C1CC(=O)N(c2ccccc2Cl)C1=O (stereo not given)	0	0	0	0	0
Fc1ccc(Sc2ccccc2CNC2=NCCN2)cc1	0	0	0	0	0
N#Cc1c(N)sc(=S)c2c1CCN(Cc1ccccc1)C2	0	0	0	82	0
Cc1ccc(NC(=S)N/N=C2\CCCCC2C)cc1 (stereo not given)	0	2	0	0	0
O=C(Nc1nc2ccccc2[nH]1)c1ccc(F)cc1	0	0	0	0	0
COc1ccc(/C(O)=C2/C(=O)C(=O)N(CCCN(C)C)C2c2ccc(C)o2)cc1Cl (stereo not given)	0	0	0	0	0
Cn1c(=O)c2c3c(sc2n2c(SCC(N)=O)nnc12)CC(C(C)(C)C)CC3 (stereo not given)	0	0	0	0	0
NNC(=O)c1cc2c(N3CCC(Cc4ccccc4)CC3)ncnc2s1	0	0	0	0	0
CCOC(=O)c1c(/N=C/N(C)C)sc(/C=N/Nc2ccccc2)c1-c1ccc(Cl)cc1	0	2.1	0	0	0
Nc1cc2nsnc2cc1Br	0	0	0	0	57.8
CCc1nnc(NC(=O)CSc2n[nH]c(-c3ccccc3O)n2)s1	0	0	0	0	0
CCCCn1c(N)c(C(=S)NC(=O)CC(C)(C)C)c(=O)n(C)c1=O	0	0	0	61.7	0
COc1cc(C2C3=C(CCCC3=O)Nc3[nH]n(-c4ccccc4)c(=O)c32)ccc1OC(C)=O (stereo not given)	0	2	0	0	0
CN(C)S(=O)(=O)c1ccc(NC=O)cc1	0	0	0	0	0
SMILES	PMI activator	PMI act satM6P	Diaphorase act	Diaphorase inh	G6PDH CS
Cc1ncc(CN2CCC(CO)(CCc3ccccc3)CC2)s1	0	0	0	0	0
CC(=O)OCCNc1cc(SC(C)C)c2nonc2c1[N+](=O)[O-]	0	0	0	52	0
CC(C)N1C(=O)CC(Nc2cccc3cccc(N)c23)C1=O (stereo not given)	0	0	0	51.8	0
CSc1ccccc1-c1nnc(-c2ccc(Cl)cc2Cl)o1	0	0	0	0	0
O=C(CCCCCn1c(=S)[nH]c2ccc(N3CCOCC3)cc2c1=O)NCc1cccc(Cl)c1	0	0	0	0	0
CCN1CCc2c(sc(N)c2C#N)C1	0	0	0	0	0
CC(C)C1Nc2ccc(C(=O)O)cc2C2C=CCC21 (stereo not given)	0	0	0	0	0
CC1CCN(CCCn2c(=S)[nH]c3c(sc4ccccc43)c2=O)CC1	0	0	0	58	0
C/C(CC(=O)N1CCN(C=O)CC1)=N\NC(=O)c1cc2ccccc2cc1O	0	0	0	88.3	0
CCN(C(=O)c1coc(=O)c(Br)c1)c1ccc2c(c1)OCO2	0	0	0	66	0
COc1ccc2o/c(=N/NC(=O)c3cccs3)c(C(N)=O)cc2c1	0	0	0	0	0
CCC(=O)OCCNc1cc(SCCC(=O)OC)c2nonc2c1[N+](=O)[O-]	0	0	0	71	0

High-throughput results: PubChem BioAssay, Sanford-Burnham Center for Chemical Genomics
